RORA inh – blocks the human nuclear receptor RORA. P35398. hit rate 0.43% among 65,000. inhibition, % at 10 µM. CHO-K1 Gal4-RORA LBD luciferase reporter, luminescence;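 active = inhibition above the mean of all tested compounds plus 3 SD, cut at about 52% in these data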
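Test system – CHO-K1 Gal4-RORA LBD luciferase reporter cells · Schedule – 20 h at 37 °C · Signal – luminescence from basal luciferase reporter expression · Measure – percent inhibition of basal reporter luminescence, control-normalized · Control set – -RORA mock-transfected DMSO wells 100%, +RORA DMSO wells 0%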
Each line names hits and unclear results; the compound was inactive in the other large screens. The entries come from a sample that favours hits as a whole.

Cc1ccccc1NC(=O)c1cnc2ccccn2c1=O	RORA inh 54
COc1ccc(S(=O)(=O)N(CC(=O)N2CCN(C)CC2)c2ccc(C)cc2)cc1OC	none
CCOC(=O)c1cc2sccc2n1CC(=O)N1CCN(C(=O)c2ccco2)CC1	none
CCn1c(SCC(=O)Nc2cccc(NC(C)=O)c2)nnc1C(C)C	none
COC(=O)[C@@H](NC(=O)NC1CCCc2ccccc21)C(C)C (stereo partly specified)	none
CCCc1nnc(NC(=O)CNc2ccc(F)cc2)s1	none
CCOC(=O)c1cccc(NC(=O)C(NS(=O)(=O)c2ccc3c(c2)CCN3C(C)=O)C(C)C)c1 (stereo unspecified)	none
O=C(O)c1ccc(COc2ccc(CO)cc2Cl)cc1	none
CN1CCN(C(=O)c2ccc(COc3ccc(Cl)cc3Cl)cc2)CC1	none
CCOC(=O)/C(C#N)=C1/C=CNC(=O)N1	none
Cc1ccc(C(=O)CSc2nnc(CNc3ccc(C)cc3C)o2)cc1	none
CCOC(=O)c1oc2ccccc2c1NC(=O)c1cc(OC)cc(OC)c1	none
CCOC(=O)c1[nH]c(C)c(C(=O)Nc2ccc(F)cc2)c1C	none
Cc1csc(NC(=O)CNC(=O)OCc2ccccc2)n1	none
O=C(c1ccco1)N1CCN(c2ccc(Cl)cc2)CC1	none
Cc1cnc(NC(=O)COc2ccccc2Cl)s1	RORA inh 74
Cc1nc2ncnn2c(C)c1CCC(=O)Nc1ccc(S(=O)(=O)N2CCCCCC2)cc1	none
CCCCN(C)C(=O)C1CCC(=O)N(c2cc(OC)c(OC)c(OC)c2)C1c1ccc(OC)cc1 (stereo unspecified)	none
O=C(CSc1nnc(-c2cccnc2)o1)OC1CCCCC1	none
Cc1occc1C(=O)Nc1ccc2ccccc2c1	none
CCCCNC(=O)CCCn1c(=O)c2ccccc2n(CC(=O)NCCC2=CCCCC2)c1=O	none
N#Cc1c(NC(=O)CSc2nc(N)cc(=O)[nH]2)sc2c1CCCCCC2	RORA inh 52
O=C(CN1C(=O)c2ccccc2S1(=O)=O)NCCC1=CCCCC1	none
CCOc1ccc(C2=Nn3c(nnc3-c3ccccc3OC)SC2)cc1	RORA inh 54
Cn1c(=O)c2nc(Cl)n(Cc3ccc(Cl)cc3Cl)c2n(C)c1=O	none
CCOc1ccc(OCc2cccc(C(=O)O)c2)cc1	RORA inh 93.8
O=C(Nc1sc2c(c1C(=O)O)CCCCC2)c1ccco1	none
Cn1c(N2CCN(c3ccccn3)CC2)nc2c1c(=O)n(Cc1ccc(Cl)cc1)c(=O)n2C	none
Cc1ccc(C)n1/N=C1/NC(=O)CS1	none
CCCCNC(=O)c1cc2c(=O)n3cccc(C)c3nc2n(Cc2ccncc2)c1=N	none
Nc1cccc(-c2nc3ccc(N)cc3s2)c1	RORA inh 57
CCOC(=O)C1=C2N(C)c3ccccc3N2CCC1=O	none
CCOc1ccccc1OCC(=O)Nc1ccc(S(=O)(=O)N(C)C)cc1	none
COC(=O)c1cc(-c2ccccc2)n(CC(=O)O)c1C	none
CCN(C(=O)c1ccc(C(C)(C)C)cc1)c1nnc(Cn2nnc3ccccc32)s1	RORA inh 66
COC(=O)c1ccccc1NC(=O)CN1CCC(NC(=O)c2ccccc2C)CC1	none
O=c1cc(N2CCN(c3cccc(Cl)c3)CC2)[nH]c(=O)n1C1CCCCC1	RORA inh 65
CCCN(Cc1ccccc1)S(=O)(=O)c1ccc(N2C(=O)CCC2=O)cc1	none
CCOC(=O)N1CCN(C(=O)CCc2ccc(S(=O)(=O)NCCc3ccccc3)cc2)CC1	none
CCCS(=O)(=O)c1nnnn1-c1cccc(OC)c1	RORA inh 82
CCN(CC)c1ccc(NC(=O)c2ccccc2F)cc1	none
CC(=O)c1ccc(N2CCN(C(=O)c3ccc(OCc4c(C)noc4C)cc3)CC2)cc1	none

High-throughput results from PubChem.
